Screens: PubChem, several laboratories
A selection: hits, their analogues and other compounds. The true share with any hit is near 2.1%.
NS3 helicase inh = blocks Hepatitis C virus NS3 helicase unwinding; hit rate 0.56% among 290,000; NS3 helicase DNA unwinding, Cy5 molecular beacon fluorescence; inhibition, % at 10.9 µM;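 active = inhibition above the mean of all tested compounds plus 3 SD, set per campaign, cut at about 35% in these data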;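 also: 0% = DMSO wells and 100% = thioflavine S control wells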
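Material: hepatitis C virus NS3 helicase domain fragment enzyme; measured by: Cy5 fluorescence, 0 and 60 min reads; control set: DMSO and thioflavine S; incubation: 60 min unwinding reaction at 25 °C after ATP addition; read-out basis: % inhibition from 60/0 min fluorescence ratio, DMSO 0%, thioflavine S 100%; repeats: singlicate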
EBNA-1 inhibitor = blocks EBNA-1 binding to DNA; hit rate 0.34% among 300,000; EBNA-1 DNA binding, fluorescence polarization; inhibition, % at 14.8 µM; in the data active = inhibition above about 28%
PABP polyA inh = blocks human PABP binding to poly(A) RNA | fluorescence polarization | inhibition, % at 35 µM | hit rate 1% among 290,000 | AID 2014;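 also: calls also rest on retests at 20 µM and on dose response follow-up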
eIF4H inh = inhibitors of RNA binding by human eIF4H; eIF4H fluorescence polarization binding assay; inhibition, % at 35 µM; hit rate 0.94% among 290,000;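 also: calls also rest on retests at 20 µM and on dose response follow-up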
ZTA counter = ZTA (EBV) inhibition in EBNA-1 counter-screen; P03206; ZTA-DNA binding, fluorescence polarization; inhibition, % at 11 µM; hit rate 0.15% among 320,000; AID 2234; in the data active = inhibition above about 33%
Target sequence (P03206 whole entry, looked up): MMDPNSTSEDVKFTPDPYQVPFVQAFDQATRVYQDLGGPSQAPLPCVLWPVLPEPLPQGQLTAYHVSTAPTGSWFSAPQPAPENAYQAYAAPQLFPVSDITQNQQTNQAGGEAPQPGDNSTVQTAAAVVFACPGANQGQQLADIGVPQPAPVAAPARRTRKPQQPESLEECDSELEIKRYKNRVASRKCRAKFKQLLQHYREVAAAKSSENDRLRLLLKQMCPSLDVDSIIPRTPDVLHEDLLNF
MLLE-PAM2 inh = inhibitors of microRNA-mediated deadenylation, human PABP1 MLLE binding; P11940; GST-MLLE / FITC-PAM2 fluorescence polarization; inhibition, % at 20 µM; hit rate 0.36% among 360,000; AID 588489; in the data active = inhibition above about 35%, passing the limit was not always enough;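 also: plate controls were DMSO wells with GST-MLLE for no effect and wells lacking GST-MLLE protein for full effect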
Numbers without * were called inactive; ? = inconclusive; / = not tested or not shown; + = active, no number. Unless noted, no rule for the calls is given here.

SMILES	NS3 helicase inh	EBNA-1 inhibitor	PABP polyA inh	eIF4H inh	ZTA counter	MLLE-PAM2 inh
O=C(O)C(=O)/C(=C\c1ccccc1)c1ccc2ccccc2n1	2.4	8.8	26.0	-6.3	-1.8	29.3
Cc1cccc2nc(=S)n(C(=O)c3ccco3)n12	2.8	-1.4	-4.5	-1.5	7.2	19.1
CCC(=O)N1CCN(c2ccc(NC(=S)NC(=O)c3ccc(OC)c([N+](=O)[O-])c3)cc2)CC1	-6.1	-0.1	-6.3	-3.1	0.7	41.8*
COc1ccc(Cc2c[nH]c(=O)[nH]c2=O)cc1	-1.2	2.4	-3.8	3.0	-7.0	-14.7
OCC1CCCN(C(=S)Nc2ccc(Nc3ccccc3)cc2)C1 (stereo not given)	-15.0	0.3	52.9*	?	-3.6	-89.7
COc1cc(/C=N/NC(=O)c2ccccn2)cc2c1OCO2	-1.8	0.7	78.9*	?	3.0	-9.9
O=C(CSc1n[nH]c(=O)[nH]c1=O)NCC1CCCCC1	6.0	-2.2	-2.2	-6.9	1.6	5.2
CCOC1=CC2=C(C(=O)C(Cl)=CC2=O)[C@@H]2CN(S(=O)(=O)c3ccc(C)cc3)[C@@H](c3ccccc3)[C@H]12	/	/	/	/	/	46.4*
CCC(CC)Nc1ccc(C(CC(N)=O)NC(=O)Cc2cccc3ccccc23)cc1[N+](=O)[O-] (stereo not given)	27.7	1.7	38.5*	78.0	-0.2	-44.0
CCOC(OCC)c1cc2ccccc2cn1	/	/	/	/	/	0.9
CCCN1C(=O)/C(=C2\SC(=S)N(c3c(C)n(C)n(-c4ccccc4)c3=O)C2=O)c2ccccc21	6.0	12.9	14.2	-5.2	8.0	/
O=[N+]([O-])/C=C/c1cn(Cc2ccc(Cl)cc2)c2ccccc12	3.3	-6.7	-6.2	-4.9	5.3	-41.0
Cc1[nH]c2ccccc2c1C(c1ccccn1)c1c(C)[nH]c2ccccc12	-8.7	-8.2	60.8*	55.2*	3.5	6.9
CCC12OC(=N)C(C#N)(C1C)C(C#N)(C#N)C(c1ccccc1)O2 (stereo not given)	0.6	-5.3	85.1*	?	3.6	20.3
CC(C)(C)[C@H]1C=C(C(=O)Nc2ccccc2)O[C@@H](OCCCCO)C1	/	-7.1	/	/	5.5	13.8
O=C(Cc1ccccc1)NCCc1cccc(Cl)c1	0.9	-6.8	1.1	-3.1	-22.8	3.3
O=C(CN1C(=O)S/C(=C\c2cccs2)C1=O)Nc1ccc(O)cc1C(=O)O	11.0	1.9	22.9	3.7	-4.6	-4.5
Cc1c(O)nc(SCC(=O)Nc2ccc3c4c(cccc24)CC3)n(-c2ccc(F)cc2)c1=O	16.2	8.4	-1.0	39.2	-26.0	40.0*
N#C/C(=C\c1ccc(O)c(O)c1)C(=O)Nc1cccc2ncccc12	9.2	-5.7	68.4*	89.6*	8.4	-57.2
CCN(CC)CCN1C(=O)C(=O)/C(=C(/O)c2ccc(Cl)cc2)C1c1ccncc1 (stereo not given)	-3.1	/	4.4	6.7	/	2.0
COc1cccc(N2CCN(S(=O)(=O)c3ccc(CN4C(=O)c5cccnc5C4=O)cc3)CC2)c1	-5.2	5.7	-9.9	-10.2	3.1	-2.0
CCc1ccc(C(=O)NC(=S)Nc2ccc(N3CCOCC3)cc2)cc1	5.2	1.4	2.0	-1.1	-23.4	39.5*
Nn1c(Cc2cccc3ccccc23)nnc1SCc1ccc(Cl)c(Cl)c1	-15.8	8.2	2.0	-1.5	-2.1	-36.6
CC(=O)c1c(C(C)=O)c(C)n(-c2cccc3cccnc23)c1C	4.1	-4.0	3.8*	101.3	11.7	23.9
COC(=O)c1cc(C(=O)OC)n(Cc2ccc(C)cc2)c1C	7.9	1.3	-7.6	34.1	8.0	-9.6
SMILES	NS3 helicase inh	EBNA-1 inhibitor	PABP polyA inh	eIF4H inh	ZTA counter	MLLE-PAM2 inh
Cc1cccnc1NC(=O)CNC(=O)c1cccs1	/	3.4	/	/	13.4	-12.2
COc1ccc(C2CC(c3c(O)cc(C)oc3=O)=NCCS2)c(OC)c1 (stereo not given)	31.1	9.6	76.5*	73.8*	-1.3	-29.9
CC(C)COC(=O)C(C#N)c1nc2ccccc2nc1N1CCN(Cc2ccccc2)CC1 (stereo not given)	-14.5	-6.4	62.9*	44.4*	-5.9	6.8
C=CCN1C=C2C(=O)C(C)(OC(=O)CCC(=O)OC)C(=O)C(Br)=C2C=C1c1ccc(OC)cc1 (stereo not given)	/	6.8	50.1*	94.9*	20.1	21.1
O=C(/C=C\Nc1cccc(F)c1)c1ccc2c(c1)OCO2	-5.4	39.8*	3.5	-9.8	9.4	-18.0
CCOc1ccc(-c2cc(C(=O)NN)[nH]n2)cc1	3.1	-10.3	-3.7	-8.7	-5.1	-19.8
FC(F)(F)c1ccc(Cl)c(-n2c(-c3ccco3)n[nH]c2=S)c1	4.8	/	-1.3	-9.7	/	-46.3
ONc1cccnc1-n1nc(C(F)(F)F)cc1C(F)(F)F	-2.8	6.1	25.3	63.6*	-3.0	/
COc1cc2c(cc1OC)C(c1ccc([N+](=O)[O-])cc1)N(C(C)=O)CC2 (stereo not given)	-11.2	/	3.2	-13.7	/	-13.5
O=c1c2ccccc2ncn1CCCSc1ccccc1	-3.5	1.1	86.9*	105.8*	11.6	-2.1
COc1ccccc1/C=C/C=N/NC(=O)c1cnccn1	5.4	7.4	-6.7	-0.9	-2.4	-2.0
CC(=O)Nc1ccc(C(=S)NCC2(N(C)C)CCCCC2)cc1	7.6	-10.8	81.4*	+	-8.9	12.6
COc1ccc(/C=N\NC(=O)c2ccc(F)cc2)cc1COc1ccccc1C(N)=O	-3.4	5.9	-6.4	3.3	-8.0	4.8
S=c1[nH]nc(-c2ccccc2Cl)n1/N=C/C=C/c1ccco1	35.9	-5.5	49.1*	92.1*	-4.6	-11.6
Cc1ccc(C(=O)C2=C(O)C(=O)N(c3ncccn3)C2c2cccc(Cl)c2)o1 (stereo not given)	/	/	10.2	8.1	/	/
Cc1cc(C)cc(NC(=O)c2ccc(S(=O)(=O)NCc3cccnc3)cc2)c1	-3.3	-10.2	-3.7	0.6	-4.2	4.2
Cc1cc(C)cc(N=Cc2[nH]c3ccc(Br)c(Cl)c3c2O)c1	9.2	8.5	3.8*	?	-5.6	-9.6
O=C(Nc1ccc2c(c1)OCO2)C1CC(=O)N(c2ccc3c(c2)OCCO3)C1 (stereo not given)	-0.6	-9.2	-9.8	4.4	-6.1	9.6
O=C(CSc1nnnn1-c1ccccc1)NC(=O)NCc1ccco1	6.8	-9.5	26.5	91.5	-2.3	-41.9
CCS(=O)(=O)C(=C1NCCO1)S(=O)(=O)CC	1.7	5.5	-9.0	1.8	9.6	10.8
COc1ccc(CN=C2NN=C(c3ccccc3)CS2)cc1	-7.7	-5.2	12.5	-6.2	-6.2	-21.8
O=C(O)c1ccc(Nc2nc(-c3cc4ccccc4oc3=O)cs2)cc1O	-2.4	/	18.9	50.9*	/	-51.2
Cc1ccccc1NC1=C/C(=N\S(=O)(=O)c2cccs2)c2ccccc2C1=O	0.7	7.7	-0.5	-11.4	15.0	22.9
